An excerpt weighted towards active compounds, which were near 10% of everything screened.
Lmaj promast: Leishmania major promastigote growth inhibition; actives 9% (n = 200,000); Leishmania major promastigotes, resazurin fluorescence viability; inhibition, % at 10 µM; in the data active means inhibition above about 50%;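 further: promastigotes grown with compound for 44 hours at 28 °C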
PMI act satM6P: PMI (human) activation, high substrate; actives 0.34% (n = 190,000); P34949; activation factor at 20 µM; coupled PMI enzyme assay, resazurin fluorescence, 20 min; active compounds read high; 1 = untreated enzyme, 0 = substrate-free blank;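 active means activation factor of 2 or more at 20 µM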
Target sequence (P34949 whole entry, looked up): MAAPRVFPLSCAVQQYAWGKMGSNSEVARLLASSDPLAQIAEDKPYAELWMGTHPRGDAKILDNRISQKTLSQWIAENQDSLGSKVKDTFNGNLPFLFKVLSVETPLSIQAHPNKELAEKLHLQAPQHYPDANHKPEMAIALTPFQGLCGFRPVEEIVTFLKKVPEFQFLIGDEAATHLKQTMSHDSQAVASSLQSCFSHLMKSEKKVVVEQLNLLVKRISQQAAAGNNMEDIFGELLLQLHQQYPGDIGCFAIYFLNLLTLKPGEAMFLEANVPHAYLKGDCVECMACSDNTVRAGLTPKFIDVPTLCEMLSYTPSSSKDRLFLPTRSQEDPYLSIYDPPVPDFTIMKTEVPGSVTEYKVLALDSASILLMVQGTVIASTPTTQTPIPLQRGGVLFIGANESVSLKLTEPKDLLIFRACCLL
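test system = human PMI in coupled enzyme assay | medium = HEPES-buffered pH 7.4 with magnesium and detergent | also added = 1.0 mM mannose-6-phosphate substrate with 0.22 mM NADP+ | compound = 20 µM single dose | times = 20 min incubation at room temperature | measured by = resorufin fluorescence (Ex 544/Em 590 nm) from resazurin via diaphorase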
WT yeast gro inh: growth inhibition of WT yeast, mitochondrial fusion screen | inhibition, % at 10 µM | actives 2.1% (n = 190,000) | AID 1362 | mitochondrial fusion phenotypic screen, WT strain; in the data active means inhibition above about 58%; tested in S. cerevisiae
PMI act: activators of human phosphomannose isomerase | P34949 | purified human PMI, coupled resazurin fluorescence, 20 min; active compounds read high; 1 = vehicle control, 0 substrate-free wells | activation factor at 20 µM | actives 0.005% (n = 190,000);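 active means activation factor of 2 or more at 20 µM, relative to plate controls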
Diaph act CS: diaphorase activation or chemical reduction counter-screen; Diaphorase/resazurin coupled assay, resorufin fluorescence, 16 min; active compounds read high; 1 = vehicle wells, 0 = NADH-free wells; activation factor at 20 µM; actives 0.005% (n = 190,000); AID 1229;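 active means diaphorase activity raised at least twofold by the compound at 20 µM; inactive means activation factor below 2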
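Measured by – red resorufin fluorescence at 544/590 nm excitation/emission · Test system – Clostridium kluyveri diaphorase, purified enzyme · Incubation – reaction time 16 min, room temperature · Buffer or medium – 50 mM HEPES pH 7.4 with 4.542 mM MgCl2, 0.005% Tween 20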
An asterisk follows results filed as active.

SMILES	Lmaj promast	PMI act satM6P	WT yeast gro inh	PMI act	Diaph act CS
Oc1c(I)cc(I)c2cccnc12	-3	0.8	17	1.1	0.8
CCCc1cc(=O)oc2c(CN3CCOCC3)c(O)ccc12	2	1	-7	1	0.9
O=C(N=Nc1c(O)n(Cc2ccccc2)c2ccccc12)c1ccc(O)cc1	91*	0.9	57	0.8	0.8
CCCN1C2=C(C(=O)CC(C)(C)C2)C(c2ccc(F)cc2)C2=C1c1ccccc1C2=O (stereo not given)	72*	1	-4	0.9	0.8
O=C(NCCc1ccc(F)cc1)C1CCCCC1	-3	1	-5	1	0.9
CSc1ccc(CN(C)CC(=O)Nc2cccc(Br)c2)cc1	-5	1	48	0.9	0.9
NNC(=O)CNC(=O)CNS(=O)(=O)c1ccccc1	-2	1	-1	1	1
CC(O)(C#CCN1CCCC1)c1ccccc1 (stereo not given)	-2	1.1	-1	1	1
CC(=O)c1ccc(-n2nncc2-c2ccc([N+](=O)[O-])cc2)cc1	2	1.1	-7	1.1	1
Cc1nn(CC2CC2)c(=O)n1-c1ccc(Oc2ccccc2)cc1	-11	1	-12	1	1
Fc1ccc(OCCCCCCN2CCCC2)cc1	95*	1	-12	0.9	1
O=C(NC1CCN(Cc2ccccc2)CC1)C12CC3CC(CC(C3)C1)C2	88*	1.2	-11	1.2	1
Cc1nc([N+](=O)[O-])c(C(=O)OCc2cccc(Br)c2)n1C	9	1	21	1	0.9
CCn1ncc(/C=N\NC(=O)Cc2ccc([N+](=O)[O-])cc2)c1C	-5	1.1	0	1.1	1
CCOc1cc(/C=N/NC(=O)CCCC(=O)NC2CCCCC2)ccc1O	21	1	-14	1	0.9
COc1ccc(Oc2ccc(NC(=O)c3ccccc3C)cc2)cc1	-5	0.9	-12	0.9	0.8
O=C1OC(c2ccc(F)cc2)=C/C1=C\c1ccc([N+](=O)[O-])o1	100*	1.7	85*	1.6	0.9
CN(CCCC(=O)Nc1ccncc1)S(=O)(=O)c1ccc(Cl)cc1	86*	1.2	12	1.1	1.1
COc1ccc(OC)c(-c2nc(CN3CCCCC3c3cccnc3)c(C)o2)c1 (stereo not given)	8	0.8	4	0.9	0.9
OCC[C@H]1C[C@H](O)[C@@H](O)[C@@]2(CCCCO2)O1	-6	0.9	-10	0.9	0.8
O=C(O)CCNC(=O)/C(=C/C=C/c1ccccc1)NC(=O)c1ccccc1	-2	1	7	1	1
CCOc1cc(/C=C(\CC(=O)O)c2nc3ccccc3s2)ccc1OC	98*	0.9	12	1	0.9
CNS(=O)(=O)c1cnccc1N1CCN(c2cccc(C(F)(F)F)c2)CC1	99*	0.9	-27	0.8	0.8
O=C(C1CCN(CC2CC=CCC2)CC1)N(CCc1ccccc1)Cc1ccccc1 (stereo not given)	27	1	-5	1	1
CCC(Sc1nnnn1-c1ccccc1)C(=O)Nc1nc2ccccc2s1 (stereo not given)	18	0.9	58*	0.9	0.8
SMILES	Lmaj promast	PMI act satM6P	WT yeast gro inh	PMI act	Diaph act CS
O=C(CSc1nnc(CCCN2C(=O)c3cccc4cccc(c34)C2=O)n1-c1ccccc1)NCCCN1CCOCC1	-2	0.8	-9	0.9	0.5
CN(C)C(=S)Nc1ccc([N+](=O)[O-])cc1	-6	1	-7	1	0.9
COc1ccc(S(=O)(=O)N2CCCCC2)cc1NC(=O)c1ccc2c(c1)OCO2	78*	1.1	-3	1	0.9
CC1=NN(C(C#N)c2cccc([N+](=O)[O-])c2)C(C)(C)C1 (stereo not given)	33	1.1	1	1.1	1
CN1CCN(NC(=O)CN2C(=O)S/C(=C\c3c(Cl)cccc3Cl)C2=O)CC1	-4	1	-11	0.9	1
COc1ccc(Cn2ccnc2)cc1Br	71*	1.1	0	1	1
O=S(=O)(c1ccc(Br)cc1)N1CCCN(Cc2ccccc2F)CC1	50*	1	25	1	0.9
Fc1ccc(-c2nn(-c3ccccc3)cc2CNCc2ccccc2)cc1	80*	0.9	83	0.9	1
COc1ccc(C(=O)N2CCC(C(=O)Nc3ccc4c(c3)OCO4)CC2)cc1	52*	1	1	0.9	0.9
